According to ChEMBL document CHEMBL5257087, “Anti-inflammatory Activity of Tanshinone-Related Diterpenes from Perovskia artemisioides Roots” (2023):
Active and inactive are the calls of the source. The rule behind the calls is not given here.

Tests used:
J774.A1 [1] = assay: Antiproliferative activity against mouse J774.A1 cells assessed as reduction in cell viability at 100 uM incubated for 24 hrs by MTT assay; assay type: functional, cell-based
Outline: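 J774A.1 cells at 5 × 10^4 cells/well adhered 3 h, then were incubated 24 h with compound serial dilutions (100–12.5 μM). MTT (5 mg/mL stock) was added for 3 h, formazan dissolved in DMSO, and OD read at 570 nm. The value is the % dead cells, 100 − [(OD treated/OD control) × 100]. 6-Mercaptopurine (1 μM) was the reference. At least three experiments, each in triplicate.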

J774.A1 [2] = assay: Antiinflammatory activity in mouse J774.A1 macrophages assessed as inhibition of LPS-induced NO production at 12.5 to 50 uM preincubated for 1 hr followed by LPS stimulation and measured after 24 hrs by griess reagent based assay; assay type: functional, cell-based; details: dose 12.5-50 µM, time 25.0 hrs
Outline: (§1)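 Macrophages adhered 3 h at 5 × 10^4 cells/well, then were exposed to compound (50–12.5 μM) for 1 h before E. coli LPS (10 μg/mL) was added. After 24 h, nitrite in the medium was reacted with Griess reagent for 10 min at room temperature and absorbance read at 550 nm. Values are in μM from a sodium nitrite standard curve. L-NAME (1 μM) served as reference. Data are mean ± SEM, n ≥ 3, triplicate.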

J774.A1 [3] = assay: Antiinflammatory activity in mouse J774.A1 macrophages assessed as inhibition of LPS-induced iNOS expression at 12.5 to 50 uM preincubated for 1 hr followed by LPS stimulation and measured after 24 hrs by cytofluorimetry analysis; assay type: functional, cell-based; details: dose 12.5-50 µM, time 25.0 hrs
Outline: (§2)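 J774A.1 cells plated at 5 × 10^4 cells/well and allowed to adhere 3 h at 37 °C. Compounds were added 1 h before and then together with E. coli LPS (10 μg/mL) for 24 h. Cells were fixed and permeabilized, then stained with anti-iNOS or anti-COX-2 and a secondary antibody. Read as mean fluorescence intensity by flow cytometry. Indomethacin (1 μM) served as positive control. At least three independent experiments, each in triplicate.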

J774.A1 [4] = assay: Antiinflammatory activity in mouse J774.A1 macrophages assessed as inhibition of LPS-induced COX2 expression at 12.5 to 50 uM preincubated for 1 hr followed by LPS stimulation and measured after 24 hrs by cytofluorimetry analysis; assay type: functional, cell-based; details: dose 12.5-50 µM, time 25.0 hrs; outline: as §2
J774.A1 [5] = assay: Antiinflammatory activity in mouse J774.A1 macrophages assessed as inhibition of LPS-induced COX2 expression at 1 uM preincubated for 1 hr followed by LPS stimulation and measured after 24 hrs by cytofluorimetry analysis; assay type: functional; details: time 25 hrs; outline: as §2
J774.A1 [6] = assay: Antioxidant activity in mouse J774.A1 macrophages assessed as inhibition of LPS-induced nitrotyrosine formation at 25 to 50 uM preincubated for 1 hr followed by LPS stimulation and measured after 24 hrs by cytofluorimetry analysis; assay type: functional, cell-based; details: dose 25-50 µM, time 25.0 hrs
Outline: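 J774A.1 cells (5 × 10^4 cells/well, 3 h adherence) were pretreated with compound (50–12.5 µM) for 1 h, then LPS (10 µg/mL) was added. After 24 h cells were PBS-washed, fixed for 20 min and permeabilized for 30 min. Rabbit anti-nitrotyrosine and secondary antibody were each applied for 30 min. Read-out was flow-cytometric mean fluorescence intensity versus LPS alone. Means ± SEM, ≥3 independent experiments, each in triplicate.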

J774.A1 [7] = assay: Antioxidant activity in mouse J774.A1 macrophages assessed as inhibition of LPS-induced intracellular ROS production at 12.5 to 50 uM preincubated for 1 hr followed by LPS stimulation and measured after 24 hrs by DCFH2-DA probe based fluorescence analysis; assay type: functional, cell-based; details: dose 12.5-50 µM, time 25.0 hrs
Outline: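 Macrophages (J774A.1, 5 × 10^4 cells/well, 3 h adherence) were given the compound (50–12.5 µM) 1 h before and during LPS (10 µg/mL). After 24 h cells were collected and washed twice in PBS, then loaded with 10 µM H2DCF-DA in PBS at 37 °C for 15 min. DCF fluorescence was read by flow cytometry as mean fluorescence intensity versus LPS alone. Means ± SEM, ≥3 independent experiments, each in triplicate.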

J774.A1 [8] = assay: Antiinflammatory activity in mouse J774.A1 macrophages assessed as inhibition of LPS-induced iNOS expression at 1 uM preincubated for 1 hr followed by LPS stimulation and measured after 24 hrs by cytofluorimetry analysis; assay type: functional; details: time 25 hrs
Outline: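 J774A.1 cells were plated at 5 × 10^4 cells/well and allowed to adhere for 3 h. The agent was added 1 h before LPS (10 µg/mL) and kept during stimulation; cells were harvested after 24 h. Cells were washed in PBS, fixed for 20 min and permeabilized for 30 min. Anti-iNOS primary and secondary antibodies were each applied for 30 min. Read-out was flow-cytometric mean fluorescence intensity versus LPS alone. Means ± SEM, ≥3 independent experiments, each in triplicate.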

J774.A1 [9] = assay: Antiinflammatory activity in mouse J774.A1 macrophages assessed as inhibition of LPS-induced NO production at 1 uM preincubated for 1 hr followed by LPS stimulation and measured after 24 hrs by griess reagent based assay; assay type: functional; details: time 25 hrs
Outline: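 Murine J774A.1 cells (DMEM, 10% FBS) were plated at 5 × 10^4 cells/well and allowed to adhere for 3 h at 37 °C in 5% CO2. They were exposed to the agent in fresh medium for 1 h, then to E. coli LPS at 10 µg/mL for 24 h. Medium nitrite was measured with Griess reagent (10 min, room temperature, A550) and converted to µM against a sodium nitrite standard. Means ± SEM, ≥3 independent experiments, each in triplicate.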

J774.A1 [10] = assay: Antiinflammatory activity in mouse J774.A1 macrophages assessed as reduction in LPS-induced nitrite production at 12.5 to 50 uM preincubated for 1 hr followed by LPS stimulation and measured after 24 hrs by griess reagent based assay; assay type: functional, cell-based; details: dose 12.5-50 µM, time 25.0 hrs; outline: as §1
J774.A1 [11] = assay: Antioxidant activity in mouse J774.A1 macrophages assessed as inhibition of LPS-induced nitrotyrosine formation at 12.5 to 50 uM preincubated for 1 hr followed by LPS stimulation and measured after 24 hrs by cytofluorimetry analysis; assay type: functional, cell-based; details: dose 12.5-50 µM, time 25.0 hrs
Outline: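 Cells were pretreated 1 h with compound (50–12.5 μM), then LPS (10 μg/mL) was added for 24 h. Cells were harvested, PBS-washed, fixed 20 min and permeabilized 30 min. They were stained 30 min with rabbit anti-nitrotyrosine, then 30 min with secondary antibody. Mean fluorescence intensity was read by flow cytometry. L-NAME and indomethacin (1 μM each) were positive controls. Mean ± SEM of at least three experiments, each in triplicate.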

Compound	Activity (J774.A1 [1])	inhibition (J774.A1 [2])	inhibition (J774.A1 [3])	inhibition (J774.A1 [4])	also measured
Cc1cc2ccc3c(c2cc(O)c1=O)CCCC3(C)C	Active	–	–	–	–
COC(=O)/C(=C\c1ccc2c3c1C(=O)O[C@H]3CCC2(C)C)C(C)C	Active	Active	Active	Active	–
COc1ccc2c(c1)c(CC(=O)O)c(C)n2C(=O)c1ccc(Cl)cc1 [INDOMETHACIN]	–	–	–	–	inhibition at 1 µM (J774.A1 [5]): 47.8%
CC(C)c1cc2ccc3c(c2oc1=O)CCCC3(C)C	Active	–	–	–	–
C[C@H]1COC2=C1C(=O)C(=O)c1c2ccc2c1CCCC2(C)C	Active	Active	Active	Active	inhibition (J774.A1 [6]): Active; inhibition (J774.A1 [7]): Active
CC(C)c1cc2c(cc1O)[C@@]1(C)CCCC(C)(C)C1=C(O)C2=O	Active	Active	Active	Active	–
COC(=O)[C@@H](N)CCCNC(=N)N[N+](=O)[O-]	–	–	–	–	inhibition at 1 µM (J774.A1 [8]): 47.1%; inhibition at 1 µM (J774.A1 [9]): 51.2%
Cc1coc2c1C(=O)C(=O)c1c-2ccc2c1C(=O)CCC2(C)C	–	Active	Active	Active	Activity (J774.A1 [10]): Active; inhibition (J774.A1 [7]): Active; inhibition (J774.A1 [11]): Active
CC(C)c1cc2ccc3c(c2c(O)c1O)C(=O)CCC3(C)C	Active	–	–	–	–
CC(C)C1=CC2=C(C(=O)C1=O)[C@@]1(C)CCCC(C)(C)C1C[C@@H]2O (stereo not given in full)	Active	–	–	–	–
C[C@H]1CO[C@]2(C1)OC(=O)c1cc3c(cc12)CC(C)(C)CC3	Active	–	–	–	–
CC(C)/C(=C/c1ccc2c3c1C(=O)O[C@H]3CCC2(C)C)C(=O)O	–	Active	Active	Active	–
CC(C)c1cc2c(cc1O)[C@@]1(CO)CCCC(C)(C)[C@@H]1CC2	Active	Active	Active	Active	–
